Results as given in ChEMBL document CHEMBL1145053, “Stereoselective synthesis and structure-activity relationship of novel ceramide trafficking inhibitors. (1R,3R)-N-(3-hydroxy-1-hydroxymethyl-3-phenylpropyl)dodecanamide and its analogues” (J Med Chem, 2003).
“And” between values parts separate entries of the source, which are not always exact repeats. Equal entries are not always repeated.

These compounds were tested on CHO (assay: Inhibitory concentration on de novo synthesis of sphingomyelin (SM) by metabolic labeling of lipids in CHO cells with radioactive serine). Details: Cricetulus griseus.
Format: functional, cell-based
Outline: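 Compound tested at 0 to 1 μM in serum-free medium containing 0.01% (v/v) DMSO. Subconfluent CHO-K1 monolayers were preincubated at 4 °C for 15 min, then pulsed with L-[14C]serine (0.75 μCi) at 33 °C for 2 h. Labeled SM was separated by TLC, imaged, and normalized to cell protein. IC50 came from […] of a single assay series.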
`CCCCCCCCCCCCCCC(=O)N[C@@H](CO)C[C@@H](O)c1ccccc1` gave an IC50 of 90 nM. In the case of `CCCCCCCCCC(=O)N[C@@H](CO)C[C@@H](O)c1ccccc1`, the IC50 is reported as 300 nM. `CCCCCCCCCCCCCCCC(=O)N[C@@H](CO)C[C@@H](O)c1ccccc1` gave an IC50 greater than 1000 nM. Compound `CCCCCCCCCCCC(=O)N[C@@H](CO)C[C@@H](O)c1ccccc1` has an IC50 of 70 nM. `CCCCCCCCCCCCCCCCCC(=O)N[C@@H](CO)C[C@@H](O)c1ccccc1` showed an IC50 greater than 1000 nM. `CCCCCCCCCCCCCCCCC(=O)N[C@@H](CO)C[C@@H](O)c1ccccc1` gave an IC50 greater than 1000 nM. `CCCCCCCCCCCCCC(=O)N[C@@H](CO)C[C@@H](O)c1ccccc1` was tested, and the IC50 was 70 nM. `CCCCCCCCCCCCC(=O)N[C@@H](CO)C[C@@H](O)c1ccccc1` showed an IC50 of 50 nM. For `CCCCCCCCCCC(=O)N[C@@H](CO)C[C@@H](O)c1ccccc1`, the IC50 was 110 nM.

Each compound was assayed on CHO (assay: Effect of compound on de novo synthesis of sphingomyelin (SM) by metabolic labeling of lipids in CHO cells with radioactive serine at 1 uM). Details: not given.
Format: functional, Cricetulus griseus
Outline: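 CHO-K1 subconfluent monolayers preincubated in serum-free medium with compound at 1 μM, 0.01% (v/v) DMSO, 4 °C for 15 min. L-[14C]serine (0.75 μCi) then added, 33 °C for 2 h. Lipids extracted, TLC-separated, labeled SM quantified by imaging analyzer and normalized to lysate protein. Reported as % of DMSO-only control; mean ± SD, n = 3.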
`CCCCCCCCCCCC(=O)N[C@@H](CO)[C@H](O)[C@@H](O)c1ccccc1` was tested, and the “Sphingomyelin synthesis, % of control” value was 28%. In the case of `CCCCCCCCCCCC(=O)N[C@@H](CO)[C@@H](O)[C@@H](O)c1ccccc1`, the “Sphingomyelin synthesis, % of control” value is reported as 57%. In the case of `CCCCCCCCCCCC(=O)N[C@@H](CO)C[C@@H](O)c1ccccc1`, the “Sphingomyelin synthesis, % of control” value is reported as 8.2% and 4%. In the case of `CCCCCCCCCCCC(=O)N[C@@H](COC)C[C@@H](O)c1ccccc1`, the “Sphingomyelin synthesis, % of control” value is reported as 79%. `CCCCCCCCCCCC(=O)N[C@@H](CO)[C@@H](O)[C@H](O)c1ccccc1` was tested, and the “Sphingomyelin synthesis, % of control” value was 40%. In the case of `CCCCCCCCCCCC(=O)N[C@@H](CO)C[C@@H](OC)c1ccccc1`, the “Sphingomyelin synthesis, % of control” value is reported as 119%. `CCCCCCCCCCCC(=O)N[C@@H](CO)[C@H](O)[C@H](O)c1ccccc1` was tested, and the “Sphingomyelin synthesis, % of control” value was 17%. For `CCCCCCCCCCCC(=O)N[C@@H](COC)C[C@@H](OC)c1ccccc1`, the “Sphingomyelin synthesis, % of control” value was 130%.
